Screening data as filed in PubChem.
ABHD4 inh = inhibits mouse alpha/beta hydrolase domain 4. Q8VD66. purified mABHD4, FP-Rh probe fluorescence polarization. inhibition, % at 8.92 µM. hit rate 0.54% among 370,000;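 active = inhibition exceeding the mean over every tested compound plus 3 SD, cut at about 30% in these data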;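 also: 0% = plate median of compound wells and 100% = S159A mutant with DMSO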
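Test system: mouse ABHD4 enzyme, wild type. Reagent: FP-Rh fluorescent activity-based probe, added after compound pre-incubation. Timing: pre-incubation 45 min, probe exposure 60 min, at 25 °C. Technique: FP readout, ex 525 nm / em 598 nm. Benchmarks: high control S159A mutant with DMSO, low control median of compound wells.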
TCR-CD3 inh = human TCR-CD3 binding inhibition | hit rate 0.37% among 360,000 | TAMRA-labeled TCR probe fluorescence, biochemical | AID 651800 | inhibition, % at 9.4 µM; in the data active = inhibition above about 19%;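 also: recombinant mutant TCR 2C K166C tagged with TAMRA read by polarization; 0% = receptor in buffer alone and 100% = receptor with positive control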
SIAE primary = human SIAE inhibition, primary screen; Q9HAT2; SIAE FP-Rh probe binding, fluorescence polarization; inhibition, % at 9.66 µM; hit rate 0.69% among 370,000; AID 1053197;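 active = inhibition above a cutoff: mean of compounds within the control limits plus 3 SD of those, cut at about 17% in these data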;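 also: 0% = plate median of compound wells and 100% = probe without SIAE protein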
HTRA1 inhibitor = HTRA1 (human) protease inhibition. Q92743. inhibition, % at 5.96 µM. hit rate 0.5% among 340,000. recombinant HTRA1, FP-rhodamine activity-based probe, fluorescence polarization; in the data active = inhibition above about 36%;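 also: 0% = enzyme with DMSO and 100% = wells lacking enzyme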
PRMT1 FP inh = blocks human protein arginine methyltransferase 1 | recombinant PRMT1, activity-based probe fluorescence polarization | AID 652257 | inhibition, % at 2.79 µM | Q99873 | hit rate 1.3% among 370,000;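 active = inhibition above about 21% made by adding two undisclosed values, limit read from the data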
Target sequence (Q99873 whole entry, looked up): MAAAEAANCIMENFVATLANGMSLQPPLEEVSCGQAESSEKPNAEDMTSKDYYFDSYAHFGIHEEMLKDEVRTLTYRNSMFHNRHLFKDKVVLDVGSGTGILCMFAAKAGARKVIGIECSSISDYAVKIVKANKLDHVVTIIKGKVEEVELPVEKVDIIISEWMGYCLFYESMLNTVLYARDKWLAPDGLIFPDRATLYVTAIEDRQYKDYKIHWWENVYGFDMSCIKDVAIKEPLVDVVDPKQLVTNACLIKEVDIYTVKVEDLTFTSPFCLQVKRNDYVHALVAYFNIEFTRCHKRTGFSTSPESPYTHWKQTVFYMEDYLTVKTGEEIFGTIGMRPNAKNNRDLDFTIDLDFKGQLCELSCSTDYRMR
PRMT1 inh conf = confirmation of human PRMT1 inhibitors; shares compounds with PRMT1 FP inh; hit rate 42% among 3,300; AID 687036; inhibition, % at 2.79 µM; recombinant His-PRMT1, activity-based probe fluorescence polarization;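 active = mean inhibition across replicates above the hit cutoff derived for the earlier primary screen, cut at about 22% in these data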
An asterisk follows results filed as active; / = no result shown. A selection: hits, their analogues and other compounds. The true share with any hit is near 2.7%.

SMILES	ABHD4 inh	TCR-CD3 inh	SIAE primary	HTRA1 inhibitor	PRMT1 FP inh	PRMT1 inh conf
CC[n+]1c(/C=C(\C)Nc2ccccc2)sc2ccccc21	-5.0	4.3	-0.1	-4.9	2.0	/
OCCNc1nc(Nc2cccc(O)c2)nc2ccccc12	-5.1	9.4	8.8	2.0	1.4	/
CCN1CC=C2C(C#N)=C(N)C(C#N)(C#N)[C@H](c3cccc(OC)c3OC)[C@H]2C1	8.5	2.2	0.5	6.3	36.8*	10.2
COc1ccc(CCN2C(=O)CSC2c2ccc(F)cc2)cc1 (stereo not given)	-14.4	-13.5	-13.2	-21.5	6.5	/
CC1CCCCN1C(=O)c1ccc(Br)o1 (stereo not given)	1.0	4.3	1.6	7.7	-0.6	/
CC(=O)c1sc2nsc(SCCN3CCCCC3)c2c1N	1.2	-1.8	0.8	/	27.1*	3.6
O=C(NCc1ccncc1)C1Cc2c(-c3ccc4c(c3)OCO4)ccnc2O1 (stereo not given)	-0.7	5.2	2.6	/	39.9*	11.5
FC(F)(F)c1nc(=S)c2ccccc2[nH]1	3.7	2.4	0.7	-2.3	32.6*	25.0*
COC(=O)c1cc(S(=O)(=O)N2CCN(c3cccc(C(F)(F)F)c3)CC2)cn1C	-11.1	/	-5.9	/	-3.5	/
Cc1ccc(S(=O)(=O)Nc2ccccc2OC(C(=O)OC(C)(C)C)C(=O)OC(C)(C)C)cc1	-8.8	0.4	-0.1	/	6.1	/
Cc1cc(C)c(C(=O)COc2cccnc2[N+](=O)[O-])cc1C	11.0	-0.5	12.0	-1.4	37.5*	50.7*
COc1ccc(S(=O)(=O)N2CCOCC2)cc1NC(=O)CSc1n[nH]c(C(C)C)n1	2.5	3.3	-6.4	5.1	8.1	/
C=CCOC(=O)/C=C/C(=O)NC(N)=O	5.8	-5.7	2.7	6.4	76.5*	69.2*
Cc1ccc(CNC(=O)COC(=O)c2cccc(S(=O)(=O)N3CCCCC3)c2)cc1	-2.4	1.0	0.0	-13.1	86.4*	0.3
CC(/C=N/n1c(-c2ccncc2)n[nH]c1=S)=C\c1ccco1	8.8	-1.0	4.4	/	26.7*	6.2
COC(=O)c1ccc(CSc2n[nH]c(=S)s2)o1	9.2	-3.0	0.1	3.0	27.2*	-0.7
COc1ccc(CCNC(=O)c2cnn3c(C(F)F)cc(C)nc23)cc1OC	-1.1	-4.3	-0.5	1.9	29.6*	-0.1
Cc1cc([N+](=O)[O-])cc2c1NC(c1ccccn1)C1CC=CC21 (stereo not given)	17.8	2.9	16.5	10.7	1.6	/
CN1C=CC2=C(C#N)C(N)C(C#N)(C#N)[C@H](c3ccccc3)[C@H]2C1 (stereo not given in full)	14.7	1.3	7.9	4.3	26.2*	9.8
COc1ccc(C(=O)N/N=C(\C)CC(=O)Nc2cccc(C(F)(F)F)c2)cc1	-9.1	5.3	3.2	-3.2	-1.0	/
CCOC(=O)c1ccc(NC(=O)CSCc2ccco2)cc1	-7.8	-2.4	-9.9	-5.7	81.8*	84.3*
CC(=O)C1=C(C)NC(SCC(=O)Nc2nccs2)=C(C#N)C1c1ccccc1Cl (stereo not given)	-8.6	5.2	-2.3	-9.5	26.3*	0.3
C=CCn1c(SCC(=O)NCC2CCCO2)nc2scc(-c3ccco3)c2c1=O (stereo not given)	4.1	6.4	2.5	-4.9	25.8*	5.3
COC(=O)c1cc2c(c3c4cc(F)ccc4n(S(=O)(=O)c4cccc(C)c4)c13)C(=O)N(c1ccc(OC)cc1)C2	1.2	-10.9	3.2	/	-0.2	/
CCC1(C)NC(=O)N(CC(=O)Nc2sc3c(c2C(=O)OC)CCCCC3)C1=O (stereo not given)	-7.3	-2.8	-3.7	-10.9	0.1	/
SMILES	ABHD4 inh	TCR-CD3 inh	SIAE primary	HTRA1 inhibitor	PRMT1 FP inh	PRMT1 inh conf
CN(C)CCCNc1nc2cc(-c3cnn(Cc4ccccc4)c3)sc2c(=O)n1C	6.1	3.6	-15.6	/	-0.8	/
NC1=NC(=O)CC(C(=O)NCc2ccccc2)S1 (stereo not given)	6.2	3.5	-0.1	7.6	36.2*	10.0
CCc1ccccc1NC(=O)CN(C)C(=O)CSc1nnc(Nc2cccc(C)c2C)s1	3.3	3.4	6.4	-3.0	-1.5	/
Cc1nc2sc(C(c3ccco3)N3CC(C)OC(C)C3)c(O)n2n1 (stereo not given)	-11.3	-10.9	-1.4	3.1	28.7*	5.1
C=C1C(=O)C23C(O)C1CCC2C12COC3(O)C(O)C1C(C)(C)CCC2O (stereo not given)	2.1	9.9	9.1	/	28.9*	41.3*
Cc1ccc(CNC(=O)CSc2nccn(-c3ccc(C)c(F)c3)c2=O)cc1	4.8	-1.2	1.3	-8.7	36.9*	18.8
Cc1ccc(NNC(N)=S)cc1Cl	-0.7	-2.6	0.6	4.4	28.0*	3.0
COc1cc(N)c2ncccc2c1SC	16.9	-3.9	11.7	10.3	4.3	/
COc1ccccc1-c1cc(N)n(S(=O)(=O)c2cccc3nsnc23)n1	-2.0	1.4	2.5	-3.3	-1.8	/
O=S(=O)(Nc1ccc(O)c(NS(=O)(=O)c2ccccc2)c1)c1ccccc1	10.1	-3.8	4.6	7.9	31.2*	12.0
Cc1cccc2sc(N(CCCN(C)C)C(=O)c3ccc4ncsc4c3)nc12	8.6	-0.4	0.5	-2.3	29.1*	10.7
O=C(C1CCN(c2ncnc3c2sc2cccc(F)c23)CC1)N1CCN(Cc2ccccc2)CC1	-6.2	/	-3.0	/	-7.2	/
Cc1ccccc1N1CCN(C(=O)c2ccccc2NC(=O)/C=C\C(=O)O)CC1	-1.8	1.2	4.1	4.0	26.8*	6.7
Cc1nc2ccc(NC3=NCCCCC3)cc2s1	5.1	-2.8	4.0	-9.0	61.1*	36.9*
CCc1cc(CNC(=O)C2CCC(=O)N(Cc3ccccc3F)C2)on1 (stereo not given)	5.0	2.4	4.2	2.6	-4.4	/
O=C(N/N=C/c1ccco1)c1cccc(N2CCCC2=O)c1	12.8	6.1	0.2	11.8	-2.9	/
S=c1[nH]nc(-c2n[nH]c3c2CCC3)n1/N=C/C=C/c1ccccc1	-1.6	4.1	6.3	/	3.7	/
O=C(N[C@H](Cc1ccccc1)C(=O)N1CCN(C(=O)N2CCCCC2)CC1)[C@H]1O[C@@H](n2ccc(=O)[nH]c2=O)[C@H](O)[C@@H]1O	7.3	9.5	-0.5	/	-0.1	/
COC(C(=O)Nc1c(F)cccc1F)c1ccccc1 (stereo not given)	0.5	-6.6	4.1	-15.6	5.2	/
Cc1n[nH]c(=O)c2c(NC(=O)CSc3nc4ccccc4c(=O)n3C(C)C)oc(C)c12	0.1	6.4	-4.2	9.2	6.0	/
NC(=O)c1c(N)sc2c1CCCC2	15.0	-1.7	2.6	5.6	40.6*	28.9*
O=C(C1CCN(C2CC(=O)N(c3cccc(Cl)c3)C2=O)CC1)N1CCCCCC1 (stereo not given)	-0.9	2.7	-4.5	-8.9	28.9*	3.9
C=CCN(Cc1cccc(OC)c1OC)C(=O)Oc1ccccc1	-8.2	-4.1	-7.3	-1.3	-3.3	/
COc1ccc(Nc2nc(-c3cc4cccc(OC)c4oc3=O)cs2)cc1	14.7	-4.1	5.7	14.9	-0.2	/
COCC(=O)Nc1c(C(=O)Nc2ccc3c(c2)OCO3)oc2ccccc12	5.1	9.0	-0.5	1.6	-3.2	/
Cc1nc(Nc2ccc(Cl)cc2)c2nnn(Cc3ccccc3)c2n1	-0.1	2.8	0.6	-8.6	-1.8	/
